Experimental data: publication PMC5035717 (Cell, 2016)
Changes are numbered by the printed parent chain. “Also recorded” adds a separate entry of the source. Read-outs that look alike come from different tables or passages of the source.

Legend:
[1] = tested on: endogenous Smo in NIH-3T3 cells; experiment: Ciliary recruitment of endogenous Smo in sterol-depleted NIH-3T3 cells; format: cell-based; conditions: for Recruitment of endogenous Smo to cilia: agent alone; for Rescue of Smo recruitment to cilia in response to Shh: sterols added back as MCD complexes (100 μM)
How it was run: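 Confluent NIH-3T3 cells starved overnight in DMEM, then sterol-depleted with 1.5% MCD for 30 min. Kept in DMEM with 40 μM pravastatin throughout. Sterols added back 1 h as MCD complexes, then overnight with agents or Shh (conditioned medium from 293T cells expressing human Shh aa 1–197). Stained with anti-acetylated tubulin (1:5000) and anti-mSmo (1 μg/mL final); ciliary Smo intensity quantified automatically.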

XSmoG84S ectodomain [2] = molecular target: T1, XSmoG84S ectodomain (Xenopus laevis, UniProt Q98SW5, G84S); conditions: read-out: IC50, competition of BODIPY-cyclopamine binding
T1 sequence (Q98SW5 35-189 G84S): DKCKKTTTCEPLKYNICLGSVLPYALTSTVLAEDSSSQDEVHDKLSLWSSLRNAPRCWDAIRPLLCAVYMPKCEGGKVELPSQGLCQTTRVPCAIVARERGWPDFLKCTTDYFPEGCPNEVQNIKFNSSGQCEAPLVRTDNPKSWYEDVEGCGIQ
How it was run: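 Purified E. coli-expressed Xenopus Smo G84S ectodomain incubated with BODIPY-cyclopamine (5 nM) and varying concentrations of unlabeled competitor for 1 h at room temperature. Fluorescence polarization read on a plate reader and converted to anisotropy. Measured in triplicate; IC50 obtained by fitting competition curves.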

mSmoG115S = mSmoG115S (Mus musculus, UniProt P56726, G115S); experiment: Hh pathway activity by qPCR for Gli1 in Smo-null cells rescued with mSmoG115S; format: cell-based
XSmo ectodomain [3] = molecular target: T2, XSmo ectodomain (Xenopus laevis, UniProt Q98SW5); format: binding
T2 sequence (Q98SW5 35-189): T1 sequence (Q98SW5 35-189 G84S) with S50G

XSmo ectodomain [4] = molecular target: T2, XSmo ectodomain; experiment: Circular dichroism; format: binding; conditions: small molecule 25 μM; CD signal at 225 nm; protein alone Tm=62.1°C
mSmoD99A = mSmoD99A (Mus musculus, UniProt P56726, D99A); experiment: Hh pathway activity by qPCR for Gli1 in Smo-null cells rescued with mSmoD99A; format: cell-based
mSmoG115F = mSmoG115F (Mus musculus, UniProt P56726, G115F); experiment: Hh pathway activity by qPCR for Gli1 in Smo-null cells rescued with mSmoG115F; format: cell-based
mSmoE164L = mSmoE164L (Mus musculus, UniProt P56726, E164L); experiment: Hh pathway activity by qPCR for Gli1 in Smo-null cells rescued with mSmoE164L; format: cell-based
mSmoG115S/E164L = mSmoG115S/E164L (Mus musculus, UniProt P56726, E164L/G115S); format: cell-based
[5] = tested on: Hh signaling in NIH-3T3 cells; experiment: Synergy with Shh in activating Hh signaling in NIH-3T3 cells; format: cell-based, mouse
XSmoCRD = molecular target: T3, XSmoCRD (Xenopus laevis, UniProt Q98SW5); experiment: Fluorescence polarization binding of BODIPY probes to purified XSmoCRD; conditions: XSmoCRD (amino acids 35–154), probe 5 nM
T3 sequence (Q98SW5 35-154): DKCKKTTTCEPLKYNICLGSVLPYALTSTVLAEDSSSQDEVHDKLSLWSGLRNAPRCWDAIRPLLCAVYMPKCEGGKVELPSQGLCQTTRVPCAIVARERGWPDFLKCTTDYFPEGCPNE
How it was run: (§1)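 Xenopus Smo CRD (aa 35–154) or ectodomain (aa 35–189; wild type or G84S) expressed in E. coli as thioredoxin-His6 fusions. Purified by Ni-NTA, glutathione redox refolding and size exclusion. Increasing protein amounts mixed with BODIPY FL probes (5 nM) in 20 mM HEPES pH 7.5, 100 mM NaCl, 1 h at room temperature. FP converted to anisotropy; triplicate; Kd from curve fitting.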

XSmo ectodomain [6] = molecular target: T2, XSmo ectodomain; experiment: Fluorescence polarization binding of BODIPY probes to purified XSmo ectodomain; conditions: XSmo ectodomain (amino acids 35–189), probe 5 nM
How it was run: as §1

XSmoG84S ectodomain [7] = molecular target: T1, XSmoG84S ectodomain; format: binding
How it was run: as §1

mSmoD477G/E522K = mSmoD477G/E522K (Mus musculus, UniProt P56726, D477G/E522K); experiment: BODIPY-cyclopamine binding to mCherry-tagged mSmoD477G/E522K in 293T cells; conditions: 50 nM
How it was run: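 mCherry-tagged mutant mSmo transiently expressed in 293T cells. Cells washed into serum-free OptiMEM, then incubated 1 h with BODIPY-cyclopamine, with or without SANT1 competitor (10 μM). Fixed in 3.6% formaldehyde/PBS for 30 min at room temperature and washed with TBST. BODIPY and mCherry signals imaged by epifluorescence microscopy.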

wild-type mSmo = wild-type mSmo (Mus musculus, UniProt P56726); format: cell-based; conditions: for Effect on Hh pathway activity (Gli1 mRNA): mSmo, irrespective of sterol depletion; for Activation of Hh signaling (in words): wild-type mSmo, sterols delivered as MCD complexes
mSmoΔCRD [8] = format: cell-based, mouse; conditions: irrespective of sterol depletion
mSmo = mSmo (Mus musculus, UniProt P56726); experiment: Ciliary localization of mSmo in rescued Smo-null cells; format: cell-based; conditions: with or without sterol depletion
How it was run: (§2)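 Smo-null cells rescued with the mSmo construct, grown on glass coverslips. Confluent cultures starved overnight in DMEM, then sterol-depleted with 1.5% MCD in DMEM for 30 min. Later incubations with agents in DMEM plus 40 μM pravastatin. Immunofluorescence used anti-acetylated tubulin as cilia marker; ciliary Smo intensity quantified by automated image analysis, at least 300 cilia per condition.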

mSmoΔCRD [9] = experiment: Ciliary localization of mSmoΔCRD in rescued Smo-null cells; format: cell-based, mouse; conditions: with or without sterol depletion
How it was run: as §2

Compound: CC(C)CCC[C@@H](C)[C@H]1CC[C@H]2[C@@H]3C(O)C=C4C[C@@H](O)CC[C@]4(C)[C@H]3CC[C@]12C (stereo partly shown) [7-hydroxycholesterol]
- Recruitment of endogenous Smo to cilia [1]: inactive

Compound: CCCCC[C@@](C)(O)[C@H]1CC[C@H]2[C@@H]3CC=C4C[C@@H](O)CC[C@]4(C)[C@H]3CC[C@@]21C [20(R)-OHC-Pent]
- IC50 (XSmoG84S ectodomain [2]): 5.5 µM

Compound: CC(C)CCC[C@@](C)(O)[C@H]1CC[C@H]2[C@@H]3CC=C4C[C@@H](O)CC[C@]4(C)[C@H]3CC[C@@]21C [20(R)-OHC]
- Activation of Hh signaling (in words) (mSmoG115S): strongly activated

Compound: CC(C)CCC[C@](C)(O)[C@H]1CC[C@H]2[C@@H]3CC=C4C[C@@H](O)CC[C@]4(C)[C@H]3CC[C@@]21C [20(S)-OHC, 20(S)-hydroxycholesterol]
- IC50 (XSmo ectodomain [3]): 1.8 µM
- Melting temperature (Tm) of XSmo ectodomain (XSmo ectodomain [4]): 66.5 °C

Compound: CCCCCC(C)(O)[C@H]1CC[C@H]2[C@@H]3CC=C4C[C@@H](O)CC[C@]4(C)[C@H]3CC[C@]12C (stereo partly drawn) [20(S)-OHC-Pent]
- Activation of Hh signaling (in words) (mSmoG115S): reduced
- Activation of Hh signaling (in words) (mSmoD99A): do not respond
- Activation of Hh signaling (in words) (mSmoG115F): does not activate
- Activation of Hh signaling (in words) (mSmoE164L): significantly decreases activation
- Activation of Hh signaling (in words) (mSmoG115S/E164L): do not respond
- IC50 (XSmoG84S ectodomain [2]): 44 µM
- Synergy with Shh [5]: does not synergize

Compound: C[C@H](CCCC(C)(C)F)[C@H]1CC[C@H]2[C@@H]3CC=C4C[C@@H](O)CC[C@]4(C)[C@H]3CC[C@]12C [25F-cholesterol, 25-fluorocholesterol]
- Rescue of Smo recruitment to cilia in response to Shh [1]: rescued

Compound: CC1=C2CC3C(CC=C4C[C@@H](O)CCC43C)C2CCC12O[C@@H]1CC(C)CN(CCNC(=O)CCCCCNC(=O)CCC3=[N+]4C(=Cc5c(C)cc(C)n5[B-]4(F)F)C=C3)C1C2C (stereo partly shown) [BODIPY-cyclopamine]
- Kd (XSmoCRD): 0.389 µM
- Kd (XSmo ectodomain [6]): 0.434 µM
- Kd (XSmoG84S ectodomain [7]): 0.621 µM
- Binding to mSmoD477G/E522K in cells (fluorescence microscopy) (mSmoD477G/E522K): does not bind

Compound: C[C@H](CCCC(F)(C(F)(F)F)C(F)(F)F)[C@H]1CC[C@H]2[C@@H]3CC=C4C[C@@H](O)CC[C@]4(C)[C@H]3CC[C@]12C [F7-cholesterol]
- Rescue of Smo recruitment to cilia in response to Shh [1]: rescued

Compound: CNC1CCC(N(Cc2cccc(-c3ccncc3)c2)C(=O)c2sc3ccccc3c2Cl)CC1 (stereo not shown) [SAG]
- Effect on Hh pathway activity (Gli1 mRNA) (wild-type mSmo): activated
- Activation of Hh signaling (in words) (mSmoD99A): robust activation
- Effect on Hh pathway activity (Gli1 mRNA) (mSmoΔCRD [8]): activated
- Recruitment of endogenous Smo to cilia [1]: strongly recruit
- Ciliary localization of mSmo (mSmo): accumulate in cilia
- Ciliary localization of mSmoΔCRD (mSmoΔCRD [9]): accumulate in cilia

Compound: Cc1nn(-c2ccccc2)c(C)c1/C=N/N1CCN(Cc2ccccc2)CC1 [SANT1]
- Effect on Hh pathway activity (Gli1 mRNA) (wild-type mSmo): inhibited
- Effect on Hh pathway activity (Gli1 mRNA) (mSmoΔCRD [8]): inhibited
- Ciliary localization of mSmo (mSmo): reduced
- Ciliary localization of mSmoΔCRD (mSmoΔCRD [9]): reduced

Compound: CC(C)CCC[C@@H](C)[C@H]1CC[C@H]2[C@@H]3CC[C@H]4C[C@@H](O)CC[C@]4(C)[C@H]3CC[C@]12C [cholestanol]
- Activation of Hh signaling (in words) (wild-type mSmo): inactive
- Binding to XSmo ectodomain (in words) (XSmo ectodomain [3]; competition of BODIPY-cyclopamine): inactive; also recorded: does not bind
- Melting temperature (Tm) of XSmo ectodomain (XSmo ectodomain [4]): 62.9 °C

Compound: CC(C)CCC[C@@H](C)[C@H]1CC[C@H]2[C@@H]3CC=C4C[C@@H](O)CC[C@]4(C)[C@H]3CC[C@]12C [cholesterol]
- Synergy with Shh (wild-type mSmo; Smo-null cells rescued with wild type mSmo, sterols 5 μM as MCD complexes): synergizes
- Rescue of mSmo activation by Shh after sterol depletion (wild-type mSmo; add-back 100 μM MCD complex): rescues
- Activation of Hh signaling (in words) (wild-type mSmo): activate
- Activation of Hh signaling (in words) (wild-type mSmo; listed as Cholesterol): activates Hh signaling
- Activation of Hh signaling (in words) (mSmoG115S): activate
- Activation of Hh signaling (in words) (mSmoD99A): defective
- Activation of Hh signaling (in words) (mSmoG115F): responds
- Activation of Hh signaling (in words) (mSmoG115S/E164L): activate
- IC50 (XSmo ectodomain [3]): 2.4 µM
- Melting temperature (Tm) of XSmo ectodomain (XSmo ectodomain [4]): 65.3 °C
- Synergy with Shh [5]: synergizes
- Rescue of Smo recruitment to cilia in response to Shh [1]: rescued

Compound: CC1=C2C[C@H]3[C@@H](CC=C4C[C@@H](O)CC[C@@]43C)[C@@H]2CC[C@]12O[C@@H]1C[C@H](C)CN[C@H]1[C@H]2C [cyclopamine]
- IC50 (XSmo ectodomain [3]): 4.5 µM
- Melting temperature (Tm) of XSmo ectodomain (XSmo ectodomain [4]): 66.6 °C

Compound: BODIPY-20(S)-hydroxycholesterol [BODIPY-20(S)-OHC]
- Kd (XSmoCRD): 0.225 µM
- Kd (XSmo ectodomain [6]): 0.138 µM

Compound: BODIPY-22-azacholesterol [BODIPY-22-NHC]
- Kd (XSmoCRD): 1.36 µM
- Kd (XSmo ectodomain [6]): 1.4 µM
